Experimental data reported in ChEMBL document CHEMBL1143884, “Pyrimidine-based inhibitors of CaMKIIdelta” (Bioorg Med Chem Lett, 2008).

What was measured:
[1] = target: T1, Calcium/calmodulin-dependent protein kinase type II subunit delta (Homo sapiens, UniProt Q13557); test: Inhibition of cloned CaMK2delta
Method in brief: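 Radiometric filter-binding assay. Recombinant CaMKIIδ in 50 mM PIPES pH 7, 0.2 mg/ml BSA, 1 mM DTT, preincubated with inhibitor. Reaction started with buffer containing MgCl2, ATP, CaCl2, calmodulin, [His5]Autocamtide-2 substrate and [γ-33P]ATP, run 3 min at RT. Stopped on P81 phosphocellulose filter, washed with 1% phosphoric acid, counted by scintillation.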

[2] = target: T1, Calcium/calmodulin-dependent protein kinase type II subunit delta; test: Inhibition of CaMK2delta-mediated vimentin phosphorylation in human HL2 cells at 5 uM after 1 hr by ELISA; assay type: cell-based
[3] = target: T1, Calcium/calmodulin-dependent protein kinase type II subunit delta; test: Inhibition of CaMK2delta-mediated vimentin phosphorylation in human HL2 cells after 1 hr by ELISA; assay type: cell-based
Method in brief: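 HL-2 cells preincubated 1 h at 37 °C with inhibitor at increasing concentrations, then CaMKII activated with ionomycin for 15 min at 37 °C. Cells lysed in ice-cold lysis buffer and frozen at −80 °C before read-out.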

T1 sequence (Q13557 whole entry): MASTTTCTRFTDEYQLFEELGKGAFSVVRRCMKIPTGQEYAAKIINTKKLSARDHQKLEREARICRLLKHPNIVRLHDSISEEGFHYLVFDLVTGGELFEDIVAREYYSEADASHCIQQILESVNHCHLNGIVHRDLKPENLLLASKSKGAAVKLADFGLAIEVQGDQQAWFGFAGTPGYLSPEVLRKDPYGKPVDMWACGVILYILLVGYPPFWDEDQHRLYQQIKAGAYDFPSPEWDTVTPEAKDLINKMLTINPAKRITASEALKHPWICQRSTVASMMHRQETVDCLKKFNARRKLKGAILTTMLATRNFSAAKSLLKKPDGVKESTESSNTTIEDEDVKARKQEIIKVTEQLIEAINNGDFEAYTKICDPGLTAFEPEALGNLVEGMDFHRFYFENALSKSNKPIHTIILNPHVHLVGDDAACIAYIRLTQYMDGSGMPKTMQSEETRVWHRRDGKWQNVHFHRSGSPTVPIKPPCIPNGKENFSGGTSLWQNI

O=C(O)Cc1ccc(-c2ccnc(Nc3ccccc3)n2)cc1
IC50 [1]: > 20 µM

Clc1cccc(Nc2nccc(-c3cccc(N4CCOCC4)c3)n2)c1
IC50 [1]: 0.24 µM

O=C(NO)c1ccc(-c2ccnc(Nc3ccccc3)n2)cc1
IC50 [1]: 0.29 µM
inhibition [2]: 90%

C[C@H](Nc1cc(Nc2nccc(-c3ccc(CC(=O)O)cc3)n2)ccn1)c1ccccc1
IC50 [1]: 3.42 µM

COC(=O)c1ccc(-c2ccnc(Nc3ccnc(N[C@@H](C)c4ccccc4)c3)n2)cc1
IC50 [1]: 1.69 µM

Cc1cccc(-c2ccnc(Nc3ccnc(N[C@@H](C)c4ccccc4)c3)n2)c1
IC50 [1]: 0.92 µM

C[C@H](Nc1cc(Nc2nccc(-c3cccc(-c4ccccc4)c3)n2)ccn1)c1ccccc1
IC50 [1]: 3.14 µM

C[C@H](Nc1cc(Nc2nccc(-c3ccc(C(=O)NO)cc3)n2)ccn1)c1ccccc1
IC50 [1]: 0.17 µM

O=C(O)c1ccc(-c2ccnc(Nc3cccc(Cl)c3)n2)cc1
IC50 [1]: 0.042 µM
inhibition [2]: 0%

Clc1cccc(Nc2nccc(-c3cccc(N4CCNCC4)c3)n2)c1
IC50 [3]: 0.32 µM
IC50 [1]: 0.009 µM

C[C@H](Nc1cc(Nc2nccc(-c3cccc(C(=O)O)c3)n2)ccn1)c1ccccc1
IC50 [1]: 13 µM

CNC(=O)c1ccc(-c2ccnc(Nc3ccnc(N[C@@H](C)c4ccccc4)c3)n2)cc1
IC50 [1]: 0.72 µM

NCCNc1cccc(-c2ccnc(Nc3cccc(Cl)c3)n2)c1
IC50 [3]: 0.11 µM
IC50 [1]: 0.012 µM

O=C(O)c1ccc(-c2ccnc(Nc3ccncc3)n2)cc1
IC50 [1]: 0.39 µM

C[C@H](Nc1cc(Nc2nccc(-c3cccc(F)c3)n2)ccn1)c1ccccc1
IC50 [1]: 1.28 µM

C[C@H](Nc1cc(Nc2nccc(-c3ccc(C(=O)O)cc3)n2)ccn1)c1ccccc1
IC50 [1]: 0.21 µM

c1ccc(Nc2nccc(-c3ccc(-c4nnn[nH]4)cc3)n2)cc1
IC50 [1]: 0.77 µM
inhibition [2]: 0%

C[C@H](Nc1cc(Nc2nccc(-c3ccc(Cl)cc3)n2)ccn1)c1ccccc1
IC50 [1]: 2.87 µM

Clc1cccc(Nc2nccc(-c3cccc(N4CCCCC4)c3)n2)c1
IC50 [1]: 0.93 µM

C[C@H](Nc1cc(Nc2nccc(-c3ccc(-c4nnn[nH]4)cc3)n2)ccn1)c1ccccc1
IC50 [1]: 2.26 µM

Nc1cccc(-c2ccnc(Nc3cccc(Cl)c3)n2)c1
IC50 [1]: 0.66 µM

C[C@H](Nc1cc(Nc2nccc(-c3ccc(N(C)C)cc3)n2)ccn1)c1ccccc1
IC50 [1]: 2.22 µM

O=C(O)c1ccc(-c2ccnc(Nc3ccccc3)n2)cc1
IC50 [1]: 0.064 µM
inhibition [2]: 0%

COC(=O)c1ccc(-c2ccnc(Nc3ccccc3)n2)cc1
IC50 [1]: > 20 µM
inhibition [2]: 0%

CNC(=O)c1ccc(-c2ccnc(Nc3ccccc3)n2)cc1
IC50 [1]: > 20 µM

Nc1cc(Nc2nccc(-c3ccc(C(=O)O)cc3)n2)ccn1
IC50 [1]: 0.066 µM
